Published values collected from several papers.
MAOB: Amine oxidase [flavin-containing] B (MAOB, Homo sapiens, UniProt P27338)
HCK: Tyrosine-protein kinase HCK (HCK, Homo sapiens, UniProt P08631)

CC(=O)ON=C1C=CC(=C(C#N)c2ccccc2)C=C1  activity vs control (Receptor-interacting serine/threonine-protein kinase 3 (RIPK3, Homo sapiens, UniProt Q9Y572); enzyme activity, inhibitor, ADP detection; 20 µM): 110%
C#Cc1cc(-c2cc(Nc3nc(N[C@@H](C)c4ccc(F)cn4)ncc3Cl)n[nH]2)ccc1C=O  inhibition (Serine/threonine-protein kinase N1 (PKN1, Homo sapiens, UniProt Q16512); enzyme activity, inhibitor; 0.2 µM): 38.5%
COc1cccc(NC(=O)c2ccc3c(c2)C(=O)NC3=O)c1  inhibition (MAOB; enzyme activity, inhibitor; 1 µM): < 5%
NC/C(=C\F)COc1cccc(Cn2c(=S)[nH]c(=O)c3[nH]cnc32)c1  inhibition (Beta-1 adrenergic receptor (ADRB1, Homo sapiens, UniProt P08588); ligand displacement, radioligand; 10 µM): < 50%
CCCCC(=O)Nc1ccc(-c2ccc3ncn(CCC)c(=O)c3c2)cn1  remaining binding (Serine/threonine-protein kinase NLK (NLK, Homo sapiens, UniProt Q9UBE8); binding, competition with immobilised ligand; 0.5 µM): 92%
Cc1cc(S(=O)(=O)N[C@H]2CC[C@H](CN3CCN(c4ccc(C5CCC(=O)NC5=O)cc4F)CC3)CC2)ccc1Nc1ncc(C(F)(F)F)c(N2CCC[C@](C)(O)C2)n1 (stereo partly shown)  remaining binding (NUAK family SNF1-like kinase 2 (NUAK2, Homo sapiens, UniProt Q9H093); binding, competition with immobilised ligand; 1 µM): 26%
COc1ccc2oc(-c3ccc4nc(N)oc4c3)c/c(=N\c3ccccc3NC(=O)CCN)c2c1  remaining binding (HCK; binding; 1 µM): 108%
O=C(Nc1ccc(F)c(Br)c1)c1ccc2c(c1)C(=O)NC2=O  inhibition (MAOB; enzyme activity, inhibitor; 1 µM): 97.3%
Nc1nc2c(ncn2[C@@H]2O[C@H](COP(=O)(O)O)[C@@H](O)[C@H]2O)c(=O)[nH]1  Km (GUK1 (Homo sapiens, UniProt Q16774); enzyme activity, substrate): 14.9 µM
O=C(Nc1ccccc1Br)c1ccc2c(c1)C(=O)NC2=O  inhibition (MAOB; enzyme activity, inhibitor; 1 µM): < 5%
C1=C/COCc2cc(ccc2OCCN2CCCC2)Nc2nccc(n2)-c2cccc(c2)COC/1  remaining binding (HCK; binding; 0.1 µM): 100%
O=C(Nc1ccc(Cl)c(F)c1)c1ccc2c(c1)C(=O)NC2=O  inhibition (MAOB; enzyme activity, inhibitor; 1 µM): 87%
Cc1cc(F)cc2c(CCC(=O)N[C@@H]3C(=O)NC[C@H]3O)c(-c3ccc(F)cc3)[nH]c12  inhibition (Histamine H1 receptor (HRH1, Homo sapiens, UniProt P35367); cell-free assay; 10 µM): 17%
